In brackets after ≈: the same amount, converted by molar mass.
Tests used:
Format in all cases: functional
Streptococcus pneumoniae = assay: Antibacterial activity against Streptococcus pneumoniae by two-fold serial dilution method
Summary of the method: (§1)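 Standard two-fold serial dilution in 96-well microtest plates following NCCLS. Top dilutions printed as 32, 16, 8, 4, 2, 1, 0.5 ug/mL. Wells inoculated and held at 37 °C for 24 h. Growth judged visually and by spectrophotometer, in triplicate. MIC is the lowest concentration giving complete growth inhibition.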

Micrococcus luteus = assay: Antibacterial activity against Micrococcus luteus by two-fold serial dilution method; summary of the method: as §1
Staphylococcus aureus [1] = assay: Antibacterial activity against methicillin-resistant Staphylococcus aureus N315 by two-fold serial dilution method
Summary of the method: (§2)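 MIC read as the lowest concentration giving complete growth inhibition. Two-fold serial dilutions were made in 96-well plates following NCCLS, giving a series down to 0.5 µg/mL (…32, 16, 8, 4, 2, 1, 0.5). Plates were inoculated and incubated at 37 °C for 24 h. A DMSO-with-inoculum control without drug was included. Growth was monitored visually and spectrophotometrically, in triplicate.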

Staphylococcus aureus [2] = assay: Antibacterial activity against Staphylococcus aureus ATCC 25923 by two-fold serial dilution method; summary of the method: as §1
Bacillus spizizenii = assay: Antibacterial activity against Bacillus subtilis ATCC 6633 by two-fold serial dilution method; summary of the method: as §1
Pseudomonas aeruginosa = assay: Antibacterial activity against Pseudomonas aeruginosa by two-fold serial dilution method; summary of the method: as §1
Escherichia coli = assay: Antibacterial activity against Escherichia coli DH52 by two-fold serial dilution method; summary of the method: as §1
Shigella dysenteriae = assay: Antibacterial activity against Shigella dysenteriae by two-fold serial dilution method; summary of the method: as §2
[3] = Antibacterial activity against Eberthella typhosa by two-fold serial dilution method; summary of the method: as §2
Cyberlindnera jadinii = assay: Antifungal activity against Candida utilis after 24 hrs by microbroth dilution method; settings: Williopsis jadinii
Summary of the method: (§3)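 Spore suspension prepared in sterile distilled water from one-day-old cultures on Sabouraud agar, final 1-5 x 10^3 spores/mL. Compounds were serially diluted in RPMI 1640 to give eleven dilutions. Incubation at 35 °C for 24 h. Growth read visually and spectrophotometrically, in triplicate. MIC is the lowest concentration with complete inhibition.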

Saccharomyces cerevisiae = assay: Antifungal activity against Saccharomyces cerevisiae after 24 hrs by microbroth dilution method; summary of the method: as §3
Candida albicans = assay: Antifungal activity against Candida albicans ATCC 76615 after 24 hrs by microbroth dilution method; settings: ATCC 76615, 24 h; summary of the method: as §3
Pichia norvegensis = assay: Antifungal activity against Candida mycoderma after 24 hrs by microbroth dilution method

Row | Compound | MIC (Streptococcus pneumoniae) | MIC (Micrococcus luteus) | MIC (Staphylococcus aureus [1]) | MIC (Staphylococcus aureus [2]) | MIC (Bacillus spizizenii) | MIC (Pseudomonas aeruginosa) | MIC (Escherichia coli) | MIC (Shigella dysenteriae) | MIC [3] | MIC (Cyberlindnera jadinii) | MIC (Saccharomyces cerevisiae) | MIC (Candida albicans) | MIC (Pichia norvegensis)
1 | O=C(O)c1cn(CC(O)Cn2cnc([N+](=O)[O-])c2)c2cc(C(F)(F)F)ccc2c1=O (configuration not stated) | 16 µg/mL (≈ 37.5 µM) | 8 µg/mL (≈ 18.8 µM) | 4 µg/mL (≈ 9.38 µM) | 4 µg/mL (≈ 9.38 µM) | 4 µg/mL (≈ 9.38 µM) | 8 µg/mL (≈ 18.8 µM) | 2 µg/mL (≈ 4.69 µM) | 4 µg/mL (≈ 9.38 µM) | 4 µg/mL (≈ 9.38 µM) | 128 µg/mL (≈ 300 µM) | 32 µg/mL (≈ 75.1 µM) | 128 µg/mL (≈ 300 µM) | 128 µg/mL (≈ 300 µM)
2 | O=C(O)c1cn(CC(O)Cn2cnc([N+](=O)[O-])c2)c2c(F)cccc2c1=O (configuration not stated) | 32 µg/mL (≈ 85 µM) | 4 µg/mL (≈ 10.6 µM) | 4 µg/mL (≈ 10.6 µM) | 16 µg/mL (≈ 42.5 µM) | 4 µg/mL (≈ 10.6 µM) | 8 µg/mL (≈ 21.3 µM) | 4 µg/mL (≈ 10.6 µM) | 8 µg/mL (≈ 21.3 µM) | 32 µg/mL (≈ 85 µM) | 512 µg/mL (≈ 1360 µM) | 64 µg/mL (≈ 170 µM) | 128 µg/mL (≈ 340 µM) | 128 µg/mL (≈ 340 µM)
3 | CCOC(=O)c1cn(CC(O)Cn2c([N+](=O)[O-])cnc2C)c2cc(C(F)(F)F)ccc2c1=O (racemic) |  | 4 µg/mL (≈ 8.54 µM) | 8 µg/mL (≈ 17.1 µM) | 4 µg/mL (≈ 8.54 µM) | 16 µg/mL (≈ 34.2 µM) | 8 µg/mL (≈ 17.1 µM) | 2 µg/mL (≈ 4.27 µM) | 2 µg/mL (≈ 4.27 µM) | 4 µg/mL (≈ 8.54 µM) | 128 µg/mL (≈ 273 µM) | 8 µg/mL (≈ 17.1 µM) | 8 µg/mL (≈ 17.1 µM) | 32 µg/mL (≈ 68.3 µM)
4 | CCOC(=O)c1cn(CC(O)Cn2c([N+](=O)[O-])cnc2C)c2cc(Cl)c(F)cc2c1=O (racemic) |  | 128 µg/mL (≈ 283 µM) | 4 µg/mL (≈ 8.83 µM) | 64 µg/mL (≈ 141 µM) | 8 µg/mL (≈ 17.7 µM) | 32 µg/mL (≈ 70.7 µM) | 64 µg/mL (≈ 141 µM) | 16 µg/mL (≈ 35.3 µM) | 8 µg/mL (≈ 17.7 µM) | 256 µg/mL (≈ 565 µM) | 16 µg/mL (≈ 35.3 µM) | 128 µg/mL (≈ 283 µM) | 128 µg/mL (≈ 283 µM)
5 | O=C(O)c1cn(CC(O)Cn2cnc([N+](=O)[O-])c2)c2c(Cl)cc(Cl)cc2c1=O (configuration not stated) | 8 µg/mL (≈ 18.7 µM) | 8 µg/mL (≈ 18.7 µM) | 16 µg/mL (≈ 37.5 µM) | 8 µg/mL (≈ 18.7 µM) | 4 µg/mL (≈ 9.36 µM) | 8 µg/mL (≈ 18.7 µM) | 8 µg/mL (≈ 18.7 µM) | 8 µg/mL (≈ 18.7 µM) | 16 µg/mL (≈ 37.5 µM) | 256 µg/mL (≈ 599 µM) | 128 µg/mL (≈ 300 µM) | 256 µg/mL (≈ 599 µM) | 64 µg/mL (≈ 150 µM)
6 | CCOC(=O)c1cn(CC(O)Cn2c([N+](=O)[O-])cnc2C)c2ccc(F)cc2c1=O (racemic) |  | 8 µg/mL (≈ 19.1 µM) | 4 µg/mL (≈ 9.56 µM) | 16 µg/mL (≈ 38.2 µM) | 8 µg/mL (≈ 19.1 µM) | 16 µg/mL (≈ 38.2 µM) | 8 µg/mL (≈ 19.1 µM) | 8 µg/mL (≈ 19.1 µM) | 4 µg/mL (≈ 9.56 µM) | 128 µg/mL (≈ 306 µM) | 32 µg/mL (≈ 76.5 µM) | 64 µg/mL (≈ 153 µM) | 128 µg/mL (≈ 306 µM)
7 | CCOC(=O)c1cn(CC(O)Cn2cnc([N+](=O)[O-])c2)c2ccc(C)cc2c1=O (racemic) |  | 8 µg/mL (≈ 20 µM) | 16 µg/mL (≈ 40 µM) | 16 µg/mL (≈ 40 µM) | 8 µg/mL (≈ 20 µM) | 4 µg/mL (≈ 9.99 µM) | 8 µg/mL (≈ 20 µM) | 8 µg/mL (≈ 20 µM) | 4 µg/mL (≈ 9.99 µM) | 8 µg/mL (≈ 20 µM) | 8 µg/mL (≈ 20 µM) | 2 µg/mL (≈ 5 µM) | 128 µg/mL (≈ 320 µM)
8 | CCOC(=O)c1cn(CC(O)Cn2c([N+](=O)[O-])cnc2C)c2c(Cl)cc(Cl)cc2c1=O (racemic) |  | 16 µg/mL (≈ 34.1 µM) | 32 µg/mL (≈ 68.2 µM) | 16 µg/mL (≈ 34.1 µM) | 8 µg/mL (≈ 17 µM) | 16 µg/mL (≈ 34.1 µM) | 16 µg/mL (≈ 34.1 µM) | 8 µg/mL (≈ 17 µM) | 8 µg/mL (≈ 17 µM) | 256 µg/mL (≈ 546 µM) | 128 µg/mL (≈ 273 µM) | 64 µg/mL (≈ 136 µM) | 64 µg/mL (≈ 136 µM)
9 | CCOC(=O)c1cn(CC(O)Cn2c([N+](=O)[O-])cnc2C)c2c(F)cc(F)cc2c1=O (racemic) |  | 4 µg/mL (≈ 9.17 µM) | 16 µg/mL (≈ 36.7 µM) | 8 µg/mL (≈ 18.3 µM) | 32 µg/mL (≈ 73.3 µM) | 4 µg/mL (≈ 9.17 µM) | 4 µg/mL (≈ 9.17 µM) | 16 µg/mL (≈ 36.7 µM) | 4 µg/mL (≈ 9.17 µM) | 64 µg/mL (≈ 147 µM) | 64 µg/mL (≈ 147 µM) | 128 µg/mL (≈ 293 µM) | 64 µg/mL (≈ 147 µM)
10 | CCOC(=O)c1cn(CC2CO2)c2cc(Cl)c(F)cc2c1=O (racemic) |  | 64 µg/mL (≈ 196 µM) | 8 µg/mL (≈ 24.6 µM) | 128 µg/mL (≈ 393 µM) | 128 µg/mL (≈ 393 µM) | 32 µg/mL (≈ 98.2 µM) | 64 µg/mL (≈ 196 µM) | 128 µg/mL (≈ 393 µM) | 8 µg/mL (≈ 24.6 µM) | 512 µg/mL (≈ 1570 µM) | 4 µg/mL (≈ 12.3 µM) | 64 µg/mL (≈ 196 µM) | 1 µg/mL (≈ 3.07 µM)
11 | CCOC(=O)c1cn(CC(O)Cn2c([N+](=O)[O-])cnc2C)c2ccc(OC)cc2c1=O (racemic) |  | 256 µg/mL (≈ 595 µM) | 8 µg/mL (≈ 18.6 µM) | 16 µg/mL (≈ 37.2 µM) | 8 µg/mL (≈ 18.6 µM) | 64 µg/mL (≈ 149 µM) | 8 µg/mL (≈ 18.6 µM) | 32 µg/mL (≈ 74.3 µM) | 16 µg/mL (≈ 37.2 µM) | 256 µg/mL (≈ 595 µM) | 2 µg/mL (≈ 4.65 µM) | 8 µg/mL (≈ 18.6 µM) | 256 µg/mL (≈ 595 µM)
12 | CCOC(=O)c1cn(CC(O)Cn2cnc([N+](=O)[O-])c2)c2cc(C(F)(F)F)ccc2c1=O (racemic) |  | 8 µg/mL (≈ 17.6 µM) | 4 µg/mL (≈ 8.8 µM) | 8 µg/mL (≈ 17.6 µM) | 4 µg/mL (≈ 8.8 µM) | 64 µg/mL (≈ 141 µM) | 128 µg/mL (≈ 282 µM) | 16 µg/mL (≈ 35.2 µM) | 64 µg/mL (≈ 141 µM) | 16 µg/mL (≈ 35.2 µM) | 16 µg/mL (≈ 35.2 µM) | 16 µg/mL (≈ 35.2 µM) | 32 µg/mL (≈ 70.4 µM)

Reference: ChEMBL document CHEMBL3351780, “Novel hybrids of metronidazole and quinolones: synthesis, bioactive evaluation, cytotoxicity, preliminary antimicrobial mechanism and effect of metal ions on their transportation by human serum albumin” (Eur J Med Chem, 2014)
